Among all 330,000 compounds or so, about 1,100 (0.33%) were called active.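 Rule for the calls: active = at 10 µM dose, activation of 40% or more, normalized to positive control; inactive = the rest.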 Many of the other results were omitted from the sample, so actives are more common in it than they were.

The nature of the test: PERK-eIF2a-CHOP pathway stimulators – cell-based, CHO-CHOP luciferase reporter, luminescence, uHTS, primary screen (AID 449763).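 Note: 100% = tunicamycin at 10 µg/mL and 0% = DMSO alone.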 Conditions: UPR activation, at 10 µM, stronger effect = higher value, percent of tunicamycin response over DMSO baseline. The gist of the method:
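Assay system: CHO-CHOP cells, stable luciferase reporter of PERK-eIF2a-CHOP signalling / Buffer or medium: F12 plus 10% serum / Compound dosing: one dose, 10 µM in 0.5% DMSO / Times: 6 h compound treatment, 37 °C / Technique: luciferase luminescence / Read-out: % reporter activation, DMSO baseline versus tunicamycin full activation / Benchmarks: tunicamycin and DMSO controls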
Turning to `O=C(O)COc1ccccc1/C=C1\C(=O)NC(=O)N(CCC2=CCCCC2)C1=O`, the activation is -0.189% (inactive). As for `O=C1NC(=O)N(CCc2ccc(F)cc2)C(=O)/C1=C/C=C/c1ccccc1`, the figure is 75.4% (active); as for `COc1cccc(-c2nc3ccc(N4CCN(C)CC4)cc3[nH]2)c1`, -6.37% (inactive); as for `Cc1cc(N2C(=O)C3CCCN3C2c2ccc(Cl)c(Cl)c2)no1` (stereo not given), -0.781% (inactive). On to `O=C1NC(=O)N(Cc2ccco2)C(=O)/C1=C\c1ccc(-c2ccc(F)cc2)o1`, for which the activation was 0.772% (inactive).
